# Activity calls are given as the source filed them. No cut-off for these calls is given here.
# How the values were obtained:
# Caspase-3 [1] = target: T1, Caspase-3 (Homo sapiens, UniProt P42574); assay: Activation of N-terminal His6-tagged recombinant procaspase-3 expressed in Escherichia coli assessed as hydrolysis of acetyl-DEVD-p-nitroanilide after 2 hrs by SDS-PAGE
# T1 sequence (P42574 whole entry): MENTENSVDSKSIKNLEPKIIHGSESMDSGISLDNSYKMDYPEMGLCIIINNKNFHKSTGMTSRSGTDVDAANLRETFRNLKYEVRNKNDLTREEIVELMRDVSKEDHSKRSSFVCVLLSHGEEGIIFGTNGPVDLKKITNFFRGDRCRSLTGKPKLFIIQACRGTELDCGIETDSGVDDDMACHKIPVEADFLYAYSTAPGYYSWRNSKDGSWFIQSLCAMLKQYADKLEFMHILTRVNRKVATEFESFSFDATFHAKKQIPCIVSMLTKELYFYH
# HL-60 [2] = assay: Induction of apoptosis in human HL60 cells assessed as increase in PARP1 cleavage at 10 uM after 12 hrs by fluorescence assay; format: functional, cell-based
# HL-60 [3] = assay: Induction of apoptosis in human HL60 cells assessed early apoptotic cells at 100 uM after 20 hrs using annexin V-propidium iodide staining by flow cytometry; format: functional
# Summary of the method: (§1)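 HL-60 cells treated 20 h at 37 °C with 100 µM drug in DMSO or DMSO alone; washed, stained with annexin V–Alexa Fluor 488 (15 min, 23 °C) plus propidium iodide; flow cytometry at 525 and 675 nm, ≥50,000 cells per experiment.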
# [4] = Cytotoxicity against human colon cells after 24 hrs by MTS/PMS assay; format: cell-based; conditions: Colon cell
# Mus musculus [5] = assay: Toxicity in BALB/c mouse xenografted with human ACHN cells assessed as effect on food intake at 5 mg administered via pellet measured after 54 days of tumor implantation; format: organism-based; conditions: in vivo, other, 1296 h
# Summary of the method: (§2)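 Ovariectomized female athymic BALB/c nu/nu mice; ACHN cells in Matrigel injected subcutaneously into four flanks. After 4 weeks (mean tumor area 34.3 mm2), 20-mg cholesterol pellets with 0, 1 or 5 mg drug implanted subcutaneously; six mice per group. Tumor volume v = 0.5·a·b2 measured weekly. Food intake over two consecutive 24-h periods at study end (8 weeks post-implant).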
# NCI-H226 [6] = assay: Antitumor activity against human NCI-H226 cells xenografted in po dosed BALB/c mouse administered SID for 21 days assessed as retardation of tumor growth measured after 1 week post last dose; format: functional, organism-based
# Summary of the method: (§3)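 Male athymic BALB/c nude mice, 5 weeks old; 2 × 10^6 NCI-H226 cells injected subcutaneously into the flanks, eight mice per group, three tumors per mouse. Once tumors reached about 50 mm3 (~4 weeks), 0, 50 or 100 mg/kg was given by oral gavage in 24:1 vegetable oil/DMSO once daily for 21 d. Caliper volume (v = 0.5·a·b2) and body weight tracked; killed 1 week later.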
# HL-60 [7] = assay: Induction of apoptosis in human HL60 cells assessed late apoptotic cells at 100 uM after 20 hrs using annexin V-propidium iodide staining by flow cytometry; format: functional; summary of the method: as §1
# Caspase-3 [8] = target: Caspase-3 (Homo sapiens, UniProt P42574, D179A); assay: Activation of N-terminal His6-tagged recombinant procaspase-3 D179A mutant expressed in Escherichia coli assessed as hydrolysis of acetyl-DEVD-p-nitroanilide after 2 hrs by SDS-PAGE; conditions: in the assay text read “by spectrophotometry” for “by SDS-PAGE”
# Summary of the method: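 Alanine substitution in the procaspase-3 safety-catch Asp-Asp-Asp triad (Asp179, Asp180, Asp181). The wild-type or mutant proenzyme was incubated with a range of compound concentrations for 12 h at 37 °C. Ac-DEVD-pNA was then added and absorbance at 405 nm was read every 2 min for 2 h. Activity was taken from the linear-phase slope and expressed as relative increase per mutant.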
# NCI-H226 [9] = assay: Antitumor activity against human NCI-H226 cells isolated from BALB/c mouse xenograft assessed as decrease in metastatic tumor burden at 100 mg/kg, po administered from day 1 to 4 and day 7 to 11 measured after 28 days by imaging assay; format: functional, organism-based; parameters: dose 100 mg/kg
# Summary of the method: (§4)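 Male athymic nude mice received 2 × 10^6 NCI-H226 cells by tail-vein injection. Dosing was 100 mg/kg by oral gavage in 24:1 vegetable oil/DMSO once daily on days 1–4 and 7–11, against vehicle, four mice per group. Body weight was followed. At 28 d the lungs were examined, sectioned, stained and imaged for tumor burden.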
# HL-60 [10] = assay: Induction of apoptosis in human HL60 cells assessed as mitochondrial membrane depolarization at 100 uM after 12 hrs by fluorescence assay; format: functional, cell-based
# Summary of the method: (§5)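 HL-60 cells exposed to drug in DMSO or DMSO alone for various times, stained with JC-9 dye for 10 min at room temperature, then analysed by flow cytometry at 525/675 nm on 50,000 cells. Depolarization was derived from the red-channel shift.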
# [11] = Plasma concentration in BALB/c mouse xenografted with human ACHN cells at 5 mg administered via pellet measured after 54 days of tumor implantation; format: ADME, organism-based
# Mus musculus [12] = assay: Toxicity in BALB/c mouse xenografted with human NCI-H226 cells assessed as effect on body weight at 50 to 100 mg/kg, po SID for 21 days measured after 1 week post last dose; format: organism-based; parameters: dose 50-100 mg/kg, route oral; conditions: in vivo, 168 h; summary of the method: as §3
# HL-60 [13] = assay: Induction of apoptosis in human HL60 cells assessed viable cells at 5 uM after 28 hrs using annexin V-propidium iodide staining by flow cytometry; format: functional
# HL-60 [14] = assay: Induction of apoptosis in human HL60 cells assessed as increase in caspase-3 activity at 100 uM up to 2 hrs; format: functional
# Summary of the method: (§6)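 HL-60 cells were treated with a range of drug concentrations for various times, then washed. They were lysed by sonication in ice-cold caspase assay buffer and given Ac-DEVD-pNA. Absorbance at 405 nm was read every 2 min for 2 h, and the cleavage rate came from the linear slope.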
# ACHN = assay: Antitumor activity against human ACHN cells xenografted in BALB/c mouse assessed as tumor growth at 5 mg administered via pellet measured after 54 days of tumor implantation; summary of the method: as §2
# HL-60 [15] = assay: Induction of apoptosis in human HL60 cells assessed late apoptotic cells at 5 uM after 28 hrs using annexin V-propidium iodide staining by flow cytometry; format: functional
# Mus musculus [16] = assay: Toxicity in BALB/c mouse xenografted with human NCI-H226 cells assessed as effect on body weight at 100 mg/kg, po administered from day 1 to 4 and day 7 to 11 measured after 28 days; format: organism-based; parameters: dose 100 mg/kg, route oral; conditions: in vivo, 672 h; summary of the method: as §4
# HL-60 [17] = assay: Induction of apoptosis in human HL60 cells assessed non-viable necrotic cells at 100 uM after 20 hrs using annexin V-propidium iodide staining by flow cytometry; format: functional; summary of the method: as §1
# NCI-H226 [18] = assay: Antitumor activity against human NCI-H226 cells xenografted in BALB/c mouse assessed as suppression of tumor metastasis at 100 mg/kg, po administered from day 1 to 4 and day 7 to 11 measured after 28 days; format: functional, organism-based; parameters: dose 100 mg/kg; summary of the method: as §4
# HL-60 [19] = assay: Induction of apoptosis in human HL60 cells assessed early apoptotic cells at 5 uM after 28 hrs using annexin V-propidium iodide staining by flow cytometry; format: functional
# NCI-H226 [20] = assay: Induction of apoptosis in human NCI-H226 cells isolated from BALB/c mouse xenograft assessed as DNA fragmentation at 50 mg/kg, po SID for 21 days measured after 1 week post last dose by TUNEL assay; format: functional, organism-based; parameters: dose 50 mg/kg
# Summary of the method: (§7)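 Subcutaneous NCI-H226 tumors from nude mice dosed orally (50 or 100 mg/kg daily for 21 d in 24:1 vegetable oil/DMSO) were resected at end of study, sectioned and scored by TUNEL staining.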
# [21] = Cytotoxicity against human colon cancer cells after 24 hrs by MTS/PMS assay; format: functional, cell-based; conditions: Cancer cell lines
# HL-60 [22] = assay: Induction of apoptosis in human HL60 cells assessed as increase in PARP1 cleavage at 100 uM after 12 hrs by fluorescence assay; format: functional, cell-based
# Summary of the method: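 HL-60 cells given NAD+ with or without drug for various times, then lysed in PARP buffer with 25 mM H2O2 (60 min, 37 °C). Remaining NAD+ was measured fluorometrically after KOH/acetophenone (10 min, 4 °C) and formic acid (5 min, 110 °C). PARP activity is expressed relative to control wells.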
# HL-60 [23] = assay: Induction of apoptosis in human HL60 cells assessed viable cells at 100 uM after 20 hrs using annexin V-propidium iodide staining by flow cytometry; format: functional; summary of the method: as §1
# HL-60 [24] = assay: Induction of apoptosis in human HL60 cells assessed as chromatin condensation at 100 uM after 20 hrs measured by Hoechst-33258 staining; format: functional, cell-based
# Summary of the method: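 HL-60 cells were treated 20 h with 100 µM drug in DMSO against a DMSO control. Cells were then fixed in ice-cold ethanol overnight at 4 °C and stained with Hoechst-33258 for 30 min at room temperature. Condensed chromatin was viewed microscopically at 400× magnification.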
# HL-60 [25] = assay: Induction of apoptosis in human HL60 cells assessed non-viable necrotic cells at 5 uM after 28 hrs using annexin V-propidium iodide staining by flow cytometry; format: functional
# HL-60 [26] = assay: Induction of apoptosis in human HL60 cells assessed as increase in caspase-3 activity at 100 uM after 12 hrs; format: functional, cell-based; summary of the method: as §6
# HL-60 [27] = assay: Inhibition of apoptosis in human HL60 cells at 100 uM after 24 hrs using annexin V-propidium iodide staining by flow cytometry in presence of pan-caspase inhibitor Z-VAD-FMK; format: functional, cell-based
# NCI-H226 [28] = assay: Induction of apoptosis in human NCI-H226 cells isolated from BALB/c mouse xenograft assessed as DNA fragmentation at 100 mg/kg, po SID for 21 days measured after 1 week post last dose by TUNEL assay; format: functional, organism-based; parameters: dose 100 mg/kg; summary of the method: as §7
# HL-60 [29] = assay: Induction of apoptosis in human HL60 cells assessed as increase in caspase-3 activity at 10 uM after 12 hrs; format: functional, cell-based; summary of the method: as §6
# HL-60 [30] = assay: Induction of apoptosis in human HL60 cells assessed as mitochondrial membrane depolarization at 10 uM after 12 hrs by fluorescence assay; format: functional, cell-based; summary of the method: as §5
# Sequence of Caspase-3 (Homo sapiens, UniProt P42574, D179A) (P42574 176-277 D179A limits assumed, one chain of several): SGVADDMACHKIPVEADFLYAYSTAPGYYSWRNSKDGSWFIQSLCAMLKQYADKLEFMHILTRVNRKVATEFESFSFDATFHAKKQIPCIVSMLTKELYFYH
structure (smiles),measurement,setting,value
O=C(CN1CCN(Cc2ccccc2)CC1)N/N=C/c1ccccc1,EC50,Caspase-3 [1],> 50 µM
CCOC(=O)CN1CCN(Cc2ccccc2)CC1,EC50,Caspase-3 [1],> 50 µM
c1ccc(CN2CCN(Cc3ccccc3)CC2)cc1,EC50,Caspase-3 [1],> 50 µM
C=CCc1cccc(/C=N/NC(=O)CN2CCN(Cc3ccccc3)CC2)c1O [PAC-1],Activity,HL-60 [2],Active
same,Activity,HL-60 [3],80.2%
same,IC50,[4],5.02 µM
same,Activity,Mus musculus [5],Non-toxic
same,inhibition,NCI-H226 [6],Dose-dependent effect
same,Activity,HL-60 [7],9.6%
same,EC50,Caspase-3 [8],131 µM
same,Activity,NCI-H226 [9],Active
same,Activity,HL-60 [10],inactive
same,concentration at 1296 h,[11],4.4 nM
same,Activity,Mus musculus [12],Non-toxic
same,Activity,HL-60 [13],10.26%
same,Activity,HL-60 [14],50%
same,Activity,ACHN,Active
same,inhibition,ACHN,Active
same,Activity,HL-60 [15],8.73%
same,Activity,Mus musculus [16],Non-toxic
same,Activity,HL-60 [17],0.4%
same,Activity,NCI-H226 [18],Active
same,Activity,HL-60 [19],80.75%
same,Activity,NCI-H226 [20],Active
same,IC50,[21],0.003 µM
same,Activity,HL-60 [22],Active
same,Activity,HL-60 [23],9.8%
same,Activity,HL-60 [24],Active
same,Activity,HL-60 [25],0.26%
same,Activity,HL-60 [26],Active
same,Activity,HL-60 [27],inactive
same,Activity,NCI-H226 [28],Active
CN1CCN(CC(=O)N/N=C/c2ccccc2O)CC1,EC50,Caspase-3 [1],> 50 µM
NNC(=O)CN1CCN(Cc2ccccc2)CC1,EC50,Caspase-3 [1],> 50 µM
CCOC(=O)CN1CCNCC1 [ETHYL PIPERAZINOACETATE],EC50,Caspase-3 [1],> 50 µM
C/C=N/NC(=O)CN1CCN(Cc2ccccc2)CC1,EC50,Caspase-3 [1],> 50 µM
c1ccc(CN2CCNCC2)cc1,EC50,Caspase-3 [1],> 50 µM
COc1cc([C@@H]2c3cc4c(cc3[C@@H](O[C@@H]3O[C@@H]5CO[C@@H](C)O[C@H]5[C@H](O)[C@H]3O)[C@H]3COC(=O)[C@H]23)OCO4)cc(OC)c1O,Activity,HL-60 [2],Active
same,Activity,HL-60 [29],Active
same,Activity,HL-60 [30],Active
same,Activity,HL-60 [22],Active

# From ChEMBL document CHEMBL1221188, “Small-molecule activation of procaspase-3 to caspase-3 as a personalized anticancer strategy” (Nat Chem Biol, 2006)
